Measurements taken from ChEMBL document CHEMBL1240517, “Bisbibenzyl derivatives sensitize vincristine-resistant KB/VCR cells to chemotherapeutic agents by retarding P-gp activity” (Bioorg Med Chem, 2010).
Where “and” joins values, the source holds several entries; their conditions need not be identical. Equal values may be shown once. Calls of active or inactive are those of the source. The rule behind the calls is not given here.

Columns and labels:
KB [1] = experiment: Cytotoxicity against human KB cells after 48 hrs by MTT assay; type: functional, cell-based
KB/VCR [2] = experiment: Reversal of P-glycoprotein-mediated vincristine-resistance in human KB/VCR cells expressing Pgp assessed as ratio of vincristine IC50 to vincristine IC50 in presence of compound at 4 uM after 48 hrs by MTT assay
KB/VCR [3] = experiment: Reversal of P-glycoprotein-mediated vincristine-resistance in human KB/VCR cells expressing Pgp assessed as ratio of vincristine IC50 to vincristine IC50 in presence of compound at 16 uM after 48 hrs by MTT assay; type: cell-based
Procedure, shortened: (§1)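 Cells were exposed for 48 h to VCR or ADR alone, or to VCR or ADR combined with a fixed concentration of modulator. Verapamil (16 µM) served as the reference agent. […] RF = IC50 of drug alone / IC50 with modulator. Means ± SD of three experiments.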

KB/VCR [4] = experiment: Reversal of P-gp-mediated multidrug-resistance in human KB/VCR cells assessed as increase in intracellular adriamycin accumulation at 8 uM after 1 hr by flow cytometry relative to control; type: cell-based
Procedure, shortened: (§2)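 Cells were incubated with ADR at 3 µg/mL, alone or with modulator at 4, 8 or 16 µM, for 1 h at 37 °C. The reaction was stopped in an ice-water bath, and cells were washed twice with ice-cold PBS. Intracellular ADR fluorescence was measured by flow cytometry as mean intensity and expressed relative to DMSO-treated control cells.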

KB/VCR [5] = experiment: Reversal of P-gp-mediated multidrug-resistance in human KB/VCR cells assessed as increase in intracellular adriamycin accumulation at 4 uM after 1 hr by flow cytometry relative to control; type: cell-based; procedure, shortened: as §2
[6] = Cytotoxicity against human KB/VCR cells expressing Pgp after 48 hrs by MTT assay; type: functional, cell-based
Procedure, shortened: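 KB/VCR cells were kept in 200 ng/mL VCR and moved to drug-free medium for at least one week before use. Cells were exposed to graded compound concentrations for 48 h, with DMSO-treated cells as controls. Viability was read by MTT. IC50 values are means of three experiments.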

KB [7] = experiment: Induction of adriamycin accumulation in human KB cells at […] after 1 hr by flow cytometry; type: functional, cell-based; procedure, shortened: as §2
KB/VCR [8] = experiment: Reversal of P-gp-mediated multidrug-resistance in human KB/VCR cells assessed as increase in intracellular adriamycin accumulation at 16 uM after 1 hr by flow cytometry relative to control; type: cell-based; procedure, shortened: as §2
KB/VCR [9] = experiment: Reversal of P-glycoprotein-mediated vincristine-resistance in human KB/VCR cells expressing Pgp assessed as ratio of vincristine IC50 to vincristine IC50 in presence of compound at 4 uM after 48 hrs by MTT assay; type: cell-based
Procedure, shortened: (§3)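 Cells were exposed for 48 h to VCR or ADR alone, or to VCR or ADR combined with a fixed concentration of modulator. RF = IC50 of drug alone / IC50 with modulator. Means ± SD of three experiments.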

KB/VCR [10] = experiment: Reversal of P-glycoprotein-mediated vincristine-resistance in human KB/VCR cells expressing Pgp assessed as ratio of vincristine IC50 to vincristine IC50 in presence of compound at 8 uM after 48 hrs by MTT assay; type: cell-based; procedure, shortened: as §3
KB/VCR [11] = experiment: Induction of apoptosis in human KB/VCR cells expressing Pgp assessed as down-regulation of Bcl-2 expression at 16 uM after 48 hrs by Western blotting; type: functional, cell-based
Procedure, shortened: (§4)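 KB/VCR cells were treated for 48 h with modulator (16 µM), VCR (0.2 µM), or both. Cells were lysed in RIPA buffer containing protease and phosphatase inhibitors. Protein was separated by SDS–PAGE and transferred to PVDF. Membranes were blocked in 5% milk/TBST and probed overnight with anti-Bcl-2 or anti-Bax, then an HRP secondary. GAPDH served as loading control, with ECL detection.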

KB/VCR [12] = experiment: Reversal of P-glycoprotein-mediated vincristine-resistance in human KB/VCR cells expressing Pgp assessed as ratio of adriamycin IC50 to adriamycin IC50 in presence of compound at 4 uM after 48 hrs by MTT assay; type: cell-based; procedure, shortened: as §1
KB [13] = experiment: Potentiation of vincristine-induced cytotoxicity against human KB cells at 16 uM after 48 hrs by MTT assay; type: functional; procedure, shortened: as §1
KB/VCR [14] = experiment: Inhibition of P-gp-mediated rhodamine-123 efflux in human KB/VCR cells at 6 uM after 1 hr by flow cytometry; type: cell-based
Procedure, shortened: (§5)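 For efflux, cells were loaded with 5 µM Rh123 together with modulator or verapamil for 60 min at 37 °C. Cells were washed three times in Rh123-free medium and collected at 15, 30, 45, 60, 90 and 120 min after wash-out. They were resuspended in ice-cold PBS, and remaining Rh123 fluorescence was measured by flow cytometry.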

KB/VCR [15] = experiment: Reversal of P-glycoprotein-mediated vincristine-resistance in human KB/VCR cells expressing Pgp assessed as ratio of adriamycin IC50 to adriamycin IC50 in presence of compound at 16 uM after 48 hrs by MTT assay; type: cell-based; procedure, shortened: as §1
KB [16] = experiment: Potentiation of vincristine-induced cytotoxicity against human KB cells at 4 uM after 48 hrs by MTT assay; type: functional; procedure, shortened: as §1
KB [17] = experiment: Induction of rhodamine-123 accumulation in human KB cells at […] after 1 hr by flow cytometry; type: functional, cell-based
Procedure, shortened: (§6)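 Cells were pretreated with modulator at 4, 8 or 16 µM, or DMSO, for 1 h. Rh123 (5 µM) was then added for a further 1 h at 37 °C in the dark. Cells were washed and resuspended in ice-cold PBS. Rh123 fluorescence was read by flow cytometry using 488 nm excitation and a 530 nm band-pass filter. Means ± SD of three independent experiments, compared with DMSO-treated cells.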

KB/VCR [18] = experiment: Induction of apoptosis in human KB/VCR cells expressing Pgp assessed as morphological changes using DAPI staining at 16 uM after 48 hrs by fluorescence microscopic analysis; type: functional, cell-based
Procedure, shortened: (§7)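 KB/VCR cells were treated for 48 h with modulator (16 µM), VCR (0.2 µM), or both. Cells were fixed in 4% paraformaldehyde for 10 min, permeabilized with 0.1% Triton X-100, and stained with DAPI (1:2000) for 10 min. Condensed or fragmented nuclei were scored by fluorescence microscopy.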

KB/VCR [19] = experiment: Induction of apoptosis in human KB/VCR cells expressing Pgp assessed as up-regulation of Bax expression at 16 uM after 48 hrs by Western blotting; type: functional, cell-based; procedure, shortened: as §4
KB [20] = experiment: Potentiation of adriamycin-induced cytotoxicity against human KB cells at 4 uM after 48 hrs by MTT assay; type: functional; procedure, shortened: as §1
KB [21] = experiment: Potentiation of vincristine-induced cytotoxicity against human KB cells at 8 uM after 48 hrs by MTT assay; type: functional; procedure, shortened: as §1
KB/VCR [22] = experiment: Reversal of P-glycoprotein-mediated vincristine-resistance in human KB/VCR cells expressing Pgp assessed as ratio of adriamycin IC50 to adriamycin IC50 in presence of compound at 8 uM after 48 hrs by MTT assay; type: cell-based; procedure, shortened: as §1
KB [23] = experiment: Potentiation of adriamycin-induced cytotoxicity against human KB cells at 8 uM after 48 hrs by MTT assay; type: functional; procedure, shortened: as §1
KB/VCR [24] = experiment: Reversal of P-gp-mediated multidrug-resistance in human KB/VCR cells assessed as increase in intracellular rhodamine-123 accumulation after 1 hr by flow cytometry relative to control; type: cell-based; procedure, shortened: as §6
KB/VCR [25] = experiment: Inhibition of P-gp-mediated rhodamine-123 efflux in human KB/VCR cells at 6 uM after 2 hrs by flow cytometry; type: cell-based; procedure, shortened: as §5
KB [26] = experiment: Potentiation of adriamycin-induced cytotoxicity against human KB cells at 16 uM after 48 hrs by MTT assay; type: functional; procedure, shortened: as §1
KB/VCR [27] = experiment: Induction of apoptosis in human KB/VCR cells expressing Pgp assessed as down-regulation of Bcl-2 expression at 0.2 uM after 48 hrs by Western blotting; type: functional, cell-based; procedure, shortened: as §4
KB/VCR [28] = experiment: Induction of apoptosis in human KB/VCR cells expressing Pgp assessed as up-regulation of Bax expression at 0.2 uM after 48 hrs by Western blotting; type: functional, cell-based; procedure, shortened: as §4
KB/VCR [29] = experiment: Induction of apoptosis in human KB/VCR cells expressing Pgp assessed as morphological changes using DAPI staining at 0.2 uM after 48 hrs by fluorescence microscopic analysis; type: functional, cell-based; procedure, shortened: as §7
KB/VCR (human) = settings: 4 to 16 uM

Compound | IC50 (KB [1]) | fold change (FC) (KB/VCR [3]) | IC50 ([6]; Homo sapiens, KB/VCR, 48 h) | fold change (FC) (KB/VCR [9]) | fold change (FC) (KB/VCR [10]) | fold change (FC) (KB [13]) | fold change (FC) (KB/VCR [15]) | fold change (FC) (KB [26]) | other results
COc1ccc2cc1Oc1ccc(cc1)/C=C/c1cccc(OC)c1Oc1cccc(c1)CC2 [DIMETHYLETHER DEHYDROMARCHANTIN C] | 93.5 µM | 3.1 | – | – | – | – | – | – | fold change (FC) (KB/VCR [2]): 2.47
COc1cccc2c1C(=O)c1c(O)c3c(c(O)c1C2=O)C[C@@](O)(C(=O)CO)C[C@@H]3O[C@H]1C[C@H](N)[C@H](O)[C@H](C)O1.Cl [DOXORUBICIN HYDROCHLORIDE] | 1.66 µg/mL | – | 49.7 µg/mL | – | – | – | – | – | fold change (FC) (KB/VCR [4]): 2.8; fold change (FC) (KB/VCR [5]): 2.1; Activity (KB [7]): inactive; fold change (FC) (KB/VCR [8]): 5.7
Oc1ccc2cc1Oc1ccc(cc1)/C=C/c1cccc(O)c1Oc1cccc(c1)CC2 [DEHYDROMARCHANTIN C] | 84 µM | 5.95 | 86.9 µM | 2.16 | 3.51 | – | – | – | –
COc1ccc2cc1Oc1ccc(cc1)CCc1cccc(OC)c1Oc1cccc(c1)CC2 [DIMETHYL ETHER MARCHANTIAN C] | 94.9 µM | 7.53 | 95.4 µM | 4.78 | 2.57 and 6.76 | 1.54 | 6.06 | 0.91 | Activity (KB/VCR [11]): inactive; fold change (FC) (KB/VCR [12]): 3.96; inhibition (KB/VCR [14]): Active; fold change (FC) (KB [16]): 1.17; Activity (KB [17]): inactive; Activity (KB/VCR [18]): inactive; Activity (KB/VCR [19]): inactive; fold change (FC) (KB [20]): 1.02; fold change (FC) (KB [21]): 1.33; fold change (FC) (KB/VCR [22]): 4.2; fold change (FC) (KB [23]): 1.15; Activity (KB/VCR [24]): Dose-dependent effect; inhibition (KB/VCR [25]): inactive
CC[C@]1(O)C[C@H]2CN(CCc3c([nH]c4ccccc34)[C@@](C(=O)OC)(c3cc4c(cc3OC)N(C=O)[C@H]3[C@@](O)(C(=O)OC)[C@H](OC(C)=O)[C@]5(CC)C=CCN6CC[C@]43[C@@H]65)C2)C1 [VINCRISTINE] | 0.00607 µM | – | 1.48 µM | – | – | – | – | – | Activity (KB/VCR [27]): inactive; Activity (KB/VCR [28]): inactive; Activity (KB/VCR [29]): inactive; IC50 ([6]; kb/vcr): 1.49 µM
COc1ccc(CCN(C)CCCC(C#N)(c2ccc(OC)c(OC)c2)C(C)C)cc1OC (stereo unspecified) | – | 8.85 | – | – | – | 1.29 | 5.32 | 1.06 | inhibition (KB/VCR (human)): inactive
